PMC3182491 (Investigational new drugs, 2010)
Where “and” joins values, the source holds several entries; their conditions need not be identical. Equal entries are not always repeated.

Experiments:
Assay type in all cases: in vivo
[1] = Pharmacokinetics after single oral administration in healthy dogs; details: dog, 1 mg/kg oral, individual dogs A-F; 1 mg/kg
Procedure, shortened: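 Same six dogs in crossover, two-week washout. Test compound in 2-hydroxypropyl-β-cyclodextrin/sterile water was given once at 1.0 mg/kg as a 5-min oral slurry. Plasma was sampled at 0, 15, 30, 45, 60, 120, 240, 480, 720 min and 24 h and quantified by LC-ES/MS/MS. A one-compartment absorption model gave K01 and K10, Cmax and Tmax; Clo = dose/AUC0-inf; F = AUC oral/AUC IV × dose ratio.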

[2] = Plasma concentration during 48-hour IV constant rate infusion in healthy dogs; details: dog, IV CRI
[3] = Toxicity assessment of 48-hour IV constant rate infusion in healthy dogs; details: dog
Procedure, shortened: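 Four healthy dogs from the kinetic study received IV test compound as a 10-min loading dose, then a constant-rate maintenance infusion for 48 h. […] Haematologic, non-haematologic and gastrointestinal effects were checked weekly for 4 weeks.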

SMILES: C=CCc1cccc(/C=N/NC(=O)CN2CCN(Cc3ccccc3)CC2)c1O [PAC-1]
- t1/2 K10 (terminal elimination half-life) [1]: 2.02 h and 1.83 h and 1.86 h and 2.40 h and 1.97 h and 2.42 h
- plasma concentration after 6 hours of infusion ([2]; average LD 5.8 mg/kg and MD 2.3 mg/kg/hour, n=4): 10.7 ± 2.0 µM
- plateau plasma concentration ([2]; following completion of the first 24 hours): ~ 18 µM
- gastrointestinal toxicity ([3]; 48-hour CRI, 4 week monitoring, n=4): no clinically overt gastrointestinal toxicity
- ALT ([3]; 48-hour CRI, Day 0): 46.7 ± 34.1 U/L
- Calcium ([3]; 48-hour CRI, Day 0): 10.3 ± 0.1 mg/dL
- Creatinine ([3]; 48-hour CRI, Day 0): 0.9 ± 0.2 mg/dL
- Hematocrit ([3]; 48-hour CRI, Day 0): 53.0 ± 3.8%
- Lymphocyte ([3]; 48-hour CRI, Day 0): 1.9 ± 0.3 ×10^3
- Neutrophil ([3]; 48-hour CRI, Day 0): 5.4 ± 1.0 ×10^3
- Phosphorous ([3]; 48-hour CRI, Day 0): 3.7 ± 0.4 mg/dL
- Platelet ([3]; 48-hour CRI, Day 0): 1.9 ± 0.4 ×10^5
- WBC ([3]; 48-hour CRI, Day 0): 8.2 ± 1.5 ×10^3
- ALT ([3]; 48-hour CRI, Day 7): 57.0 ± 34.6 U/L
- Calcium ([3]; 48-hour CRI, Day 7): 10.5 ± 0.3 mg/dL
- Creatinine ([3]; 48-hour CRI, Day 7): 1.0 ± 0.3 mg/dL
- Hematocrit ([3]; 48-hour CRI, Day 7): 55.4 ± 1.3%
- Lymphocyte ([3]; 48-hour CRI, Day 7): 1.3 ± 0.2 ×10^3
- Neutrophil ([3]; 48-hour CRI, Day 7): 5.0 ± 0.5 ×10^3
- Phosphorous ([3]; 48-hour CRI, Day 7): 2.9 ± 0.9 mg/dL
- Platelet ([3]; 48-hour CRI, Day 7): 1.8 ± 0.3 ×10^5
- WBC ([3]; 48-hour CRI, Day 7): 7.0 ± 0.4 ×10^3
- ALT ([3]; 48-hour CRI, Day 14): 56.3 ± 46.7 U/L
- Calcium ([3]; 48-hour CRI, Day 14): 10.2 ± 0.4 mg/dL
- Creatinine ([3]; 48-hour CRI, Day 14): 0.9 ± 0.1 mg/dL
- Hematocrit ([3]; 48-hour CRI, Day 14): 49.3 ± 6.0%
- Lymphocyte ([3]; 48-hour CRI, Day 14): 1.9 ± 0.7 ×10^3
- Neutrophil ([3]; 48-hour CRI, Day 14): 4.3 ± 0.9 ×10^3
- Phosphorous ([3]; 48-hour CRI, Day 14): 3.6 ± 0.3 mg/dL
- Platelet ([3]; 48-hour CRI, Day 14): 2.0 ± 0.4 ×10^5
- WBC ([3]; 48-hour CRI, Day 14): 7.0 ± 0.4 ×10^3
- ALT ([3]; 48-hour CRI, Day 21): 49.7 ± 29.0 U/L
- Calcium ([3]; 48-hour CRI, Day 21): 10.4 ± 0.4 mg/dL
- Creatinine ([3]; 48-hour CRI, Day 21): 1.0 ± 0.2 mg/dL
- Hematocrit ([3]; 48-hour CRI, Day 21): 50.6 ± 3.4%
- Lymphocyte ([3]; 48-hour CRI, Day 21): 1.5 ± 0.2 ×10^3
- Neutrophil ([3]; 48-hour CRI, Day 21): 5.9 ± 0.3 ×10^3
- Phosphorous ([3]; 48-hour CRI, Day 21): 3.4 ± 0.4 mg/dL
- Platelet ([3]; 48-hour CRI, Day 21): 2.2 ± 0.8 ×10^5
- WBC ([3]; 48-hour CRI, Day 21): 8.4 ± 0.6 ×10^3
- tolerability of CRI giving ≥ 10 µM for ≥ 24 hours ([3]; IV CRI, n=4): well-tolerated by all dogs
